ChEMBL document CHEMBL3351998, “Discovery of potent and specific dihydroisoxazole inhibitors of human transglutaminase 2” (J Med Chem, 2014)

What was measured:
[1] = target: T1, Protein-glutamine gamma-glutamyltransferase E (Homo sapiens) (UniProt Q08188); assay: Inhibition of human transglutaminase 3 using ((benzyloxy)carbonyl)-L-glutaminyl-L-serine peptide substrate assessed as Kinh/Ki ratio by GDH coupled assay
T1 sequence (whole entry): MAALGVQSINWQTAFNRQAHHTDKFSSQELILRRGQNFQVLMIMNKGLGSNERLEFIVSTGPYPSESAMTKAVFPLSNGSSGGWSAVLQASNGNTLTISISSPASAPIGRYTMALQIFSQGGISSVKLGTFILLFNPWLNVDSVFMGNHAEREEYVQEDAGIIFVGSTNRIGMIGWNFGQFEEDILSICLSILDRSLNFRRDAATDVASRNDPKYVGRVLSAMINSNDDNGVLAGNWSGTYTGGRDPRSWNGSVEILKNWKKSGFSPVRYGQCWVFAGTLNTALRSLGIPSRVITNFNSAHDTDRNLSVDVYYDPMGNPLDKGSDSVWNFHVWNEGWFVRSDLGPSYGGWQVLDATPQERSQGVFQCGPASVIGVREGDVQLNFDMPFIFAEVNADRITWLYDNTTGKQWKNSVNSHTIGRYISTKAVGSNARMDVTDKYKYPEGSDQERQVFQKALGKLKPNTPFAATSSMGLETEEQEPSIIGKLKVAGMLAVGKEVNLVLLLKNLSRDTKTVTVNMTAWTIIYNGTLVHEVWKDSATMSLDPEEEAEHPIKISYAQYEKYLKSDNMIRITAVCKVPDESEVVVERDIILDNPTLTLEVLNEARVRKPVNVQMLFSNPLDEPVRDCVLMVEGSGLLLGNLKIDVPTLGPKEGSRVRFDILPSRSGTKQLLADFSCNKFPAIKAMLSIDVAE
Outline: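 His-tagged human TG3 activated by cathepsin L (1 μg per 25 μg TG3, MES pH 6.0, 30 min), then quenched with 50 μM E64 for 10 min. Final TG3 ~0.43 μM in 200 mM MOPS pH 7.2, 5 mM CaCl2, 10 mM α-ketoglutarate, 300 μM NADH, 36 U/mL GDH. Z-Gln-Ser at 20/40 mM. Enzyme pre-equilibrated 30 min before inhibitors (typically 100/33.3/11.1/3.7 μM) were added. A340 curves fitted; kinh/Ki from irreversible model.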

[2] = Plasma concentration in CD-1 mouse at 50 mg/kg, po after 20 mins; format: ADME, organism-based; design: dose 50 mg/kg, route oral
Outline: (§1)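 Male CD-1 mice (6−8 weeks, cohorts of five) fasted ~6 h, then gavaged (10 μL/g) with inhibitor mixtures at 50 mg/kg each compound. Vehicle: 25 mg/mL per compound in 1 M HCl/10% Tween-80/25% ethanol, diluted 5-fold into 0.94% methylcellulose in 250 mM trisodium citrate. Blood sampled at 5, 20 (saphenous) and 60 min (cardiac). Plasma quantified by LC-MS (ESI-QTOF) against standard curves.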

[3] = Plasma concentration in CD-1 mouse at 50 mg/kg, po after 5 mins; format: ADME, organism-based; design: dose 50 mg/kg, route oral; outline: as §1
[4] = target: T2, Protein-glutamine gamma-glutamyltransferase K (Homo sapiens) (UniProt P22735); assay: Inhibition of human transglutaminase 1 using ((benzyloxy)carbonyl)-L-glutaminyl-L-serine peptide substrate assessed as Kinh/Ki ratio by GDH coupled assay
T2 sequence (whole entry): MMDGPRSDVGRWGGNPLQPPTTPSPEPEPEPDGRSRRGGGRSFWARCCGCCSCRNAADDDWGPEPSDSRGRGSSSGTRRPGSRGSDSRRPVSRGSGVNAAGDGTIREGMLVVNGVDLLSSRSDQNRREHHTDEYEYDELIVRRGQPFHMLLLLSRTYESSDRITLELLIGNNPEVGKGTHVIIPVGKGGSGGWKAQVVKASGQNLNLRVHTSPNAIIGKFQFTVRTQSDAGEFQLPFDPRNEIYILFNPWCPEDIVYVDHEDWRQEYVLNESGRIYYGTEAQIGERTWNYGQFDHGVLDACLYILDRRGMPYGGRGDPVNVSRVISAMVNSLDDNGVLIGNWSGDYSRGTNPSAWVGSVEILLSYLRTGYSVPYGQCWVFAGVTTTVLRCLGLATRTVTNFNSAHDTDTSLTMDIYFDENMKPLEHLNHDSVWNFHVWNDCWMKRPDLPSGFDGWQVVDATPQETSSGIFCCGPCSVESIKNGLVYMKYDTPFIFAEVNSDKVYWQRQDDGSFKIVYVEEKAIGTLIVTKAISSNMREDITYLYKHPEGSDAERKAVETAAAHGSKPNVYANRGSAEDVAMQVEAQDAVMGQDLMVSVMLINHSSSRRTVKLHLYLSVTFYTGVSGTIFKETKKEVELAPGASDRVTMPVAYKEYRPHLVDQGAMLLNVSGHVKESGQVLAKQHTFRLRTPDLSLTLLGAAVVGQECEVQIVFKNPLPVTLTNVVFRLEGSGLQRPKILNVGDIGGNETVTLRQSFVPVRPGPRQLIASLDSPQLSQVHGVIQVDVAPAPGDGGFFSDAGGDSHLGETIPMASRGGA
Outline: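 Recombinant His-tagged human TG1 from E. coli Rosetta 2 pLysS, final ~0.37 μM, in 200 mM MOPS pH 7.2, 5 mM CaCl2, 10 mM α-ketoglutarate, 300 μM NADH, 36 U/mL GDH. Z-Gln-Ser at 20/40 mM. Inhibitors typically at 100/33.3/11.1/3.7 μM (1% DMSO), added after ≥5 min enzyme pre-equilibration. NADH loss read at 340 nm; progress curves fitted to exponential decay, kinh/Ki from irreversible model.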

[5] = Half life in CD-1 mouse at 50 mg/kg, po; format: ADME, organism-based; design: dose 50 mg/kg, route oral; settings: in vivo; outline: as §1

Structure (SMILES) | Ratio [1] | concentration at 20 min [2] | concentration at 5 min [3] | Ratio [4] | half-life [5]
O=C(NC[C@@H]1CC(Br)=NO1)[C@@H]1CCCN1C(=O)OCc1cnc2ccccc2c1 | < 1 | 1200 ng/mL | 2100 ng/mL | 13.2 | 15 min
O=C(N[C@@H]1C[C@@H](C(=O)NC[C@@H]2CC(Br)=NO2)N(C(=O)OCc2cnc3ccccc3c2)C1)c1ccc(O)cc1 | < 1 | – | – | 31.3 | 15 min
O=C(NC[C@@H]1CC(Br)=NO1)[C@@H]1C[C@@H](O)CN1C(=O)OCc1cnc2ccccc2c1 | < 1 | – | – | 4.8 | 15 min
O=C(NC[C@@H]1CC(Br)=NO1)[C@@H]1C[C@@H](OCc2ccccc2)CN1C(=O)OCc1cnc2ccccc2c1 | < 1 | – | – | 5.8 | 15 min
O=C(NC[C@@H]1CC(Br)=NO1)[C@@H]1C[C@@H](c2ccc(O)cc2)CN1C(=O)OCc1cnc2ccccc2c1 | < 1 | – | – | 90.7 | 15 min
O=C(N[C@@H]1C[C@@H](C(=O)NC[C@@H]2CC(Br)=NO2)N(C(=O)OCc2cnc3ccccc3c2)C1)c1cccnc1 | < 1 | – | – | 20 | 15 min
O=C(NC[C@@H]1CC(Br)=NO1)[C@@H]1C[C@H](F)CN1C(=O)OCc1cnc2ccccc2c1 | < 1 | 2100 ng/mL | 2900 ng/mL | 6 | 15 min
O=C(NC[C@@H]1CC(Br)=NO1)[C@@H]1C[C@@H](c2ccccc2)CN1C(=O)OCc1cnc2ccccc2c1 | < 1 | – | – | 66.3 | 15 min
